Laboratory results: ChEMBL document CHEMBL1156209, “Hybrid ortho/allosteric ligands for the adenosine A(1) receptor” (J Med Chem, 2010)

Columns and labels:
[1] = molecular target: T1, Adenosine receptor A1 (Homo sapiens) (UniProt P30542); assay: Displacement of [3H]CCPA from human adenosine A1 receptor expressed in CHO cells by scintillation counting relative to control; type: cell-based
T1 sequence (whole entry): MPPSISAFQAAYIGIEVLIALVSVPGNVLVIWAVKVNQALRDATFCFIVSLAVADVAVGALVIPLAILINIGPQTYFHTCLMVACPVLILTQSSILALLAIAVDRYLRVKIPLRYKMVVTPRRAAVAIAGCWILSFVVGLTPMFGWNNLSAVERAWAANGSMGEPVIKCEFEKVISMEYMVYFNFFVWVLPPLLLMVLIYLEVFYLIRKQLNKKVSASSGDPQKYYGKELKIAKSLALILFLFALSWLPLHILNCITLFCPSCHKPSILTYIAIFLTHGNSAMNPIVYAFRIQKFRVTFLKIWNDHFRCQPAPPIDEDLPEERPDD
How it was run: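 Filtration and scintillation counting. Nonspecific binding defined with 10 μM CPA. pKi and maximal displacement given as percent of specific binding. pKi compared by one-way ANOVA with Bonferroni test.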

Adenosine receptor A1 [2] = molecular target: T2, Adenosine receptor A1 (Homo sapiens, UniProt P30542); assay: Enhancement of [3H]CCPA binding to human adenosine A1 receptor expressed in CHO cells by scintillation counting
T2 sequence (P30542 whole entry): T1 sequence (whole entry)

[3] = molecular target: T1, Adenosine receptor A1 (Homo sapiens); assay: Displacement of […] from human adenosine A1 receptor expressed in CHO cells by scintillation counting relative to control; type: cell-based; set-up: concentration or dose not given beside the values
How it was run: (§1)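 Equilibrium competition in 50 mM Tris HCl pH 7.4 with 0.8 IU/mL adenosine deaminase and 1.6 nM [3H]DPCPX. Increasing ligand concentrations ± 10 μM PD81,723. CHO-hA1 membranes (10 μg protein) incubated 1 h at 25 °C. GF/B filtration, scintillation counting. Nonspecific binding defined with 10 μM CPA. High- and low-affinity Ki taken from biphasic curves.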

Adenosine receptor A1 [4] = molecular target: T2, Adenosine receptor A1; assay: Displacement of […] from human adenosine A1 receptor expressed in CHO cells by scintillation counting in presence of 10 uM allosteric modulator PD-81723; type: cell-based; how it was run: as §1
Adenosine receptor A1 [5] = molecular target: T2, Adenosine receptor A1; assay: Displacement of […] from human adenosine A1 receptor expressed in CHO cells by scintillation counting; type: cell-based; how it was run: as §1
[6] = molecular target: T1, Adenosine receptor A1 (Homo sapiens); assay: Selectivity ratio of EC50 for human adenosine A1 receptor-mediated ERK1/2 phosphorylation to EC50 for human adenosine A1 receptor-mediated ERK1/2 phosphorylation in presence of 10 uM allosteric modulator PD-81723 assessed as
How it was run: (§2)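 Intact CHO-hA1 cells seeded at 40 000/well. After 6 h, washed and serum-starved in DMEM for 14 h. Pretreated 30 min with 0.8 IU/mL adenosine deaminase, then stimulated 5 min with compound ± 10 μM PD81,723. Lysed; phospho-ERK1/2 read by AlphaScreen SureFire after ≥3 h dark incubation at room temperature. Emax given as percent of the reference agonist. Mean ± SEM of ≥3 experiments. Fold shift in pEC50 versus control.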

Adenosine receptor A1 [7] = molecular target: T2, Adenosine receptor A1; assay: Agonist activity at human adenosine A1 receptor expressed in CHO cells assessed as [35S]GTPgammaS binding by scintillation counting in presence of 10 uM allosteric modulator PD-81723; type: functional, cell-based
How it was run: (§3)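 CHO-hA1 membranes (5 μg protein) preincubated 30 min at 25 °C in 50 mM Tris, 100 mM NaCl, 10 mM MgCl, pH 7.4 with 3 μM GDP and a concentration range of agonist, with or without 10 μM PD81,723. 0.3 nM (final) [35S]GTPγS then added for 45 min at 25 °C. Filtration, washing, scintillation counting. Emax given as percent of maximal stimulation by the reference agonist. Control and PD81,723 pEC50 compared to give fold shift.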

Adenosine receptor A1 [8] = molecular target: T2, Adenosine receptor A1; assay: Agonist activity at human adenosine A1 receptor expressed in CHO cells assessed as stimulation of ERK1/2 phosphorylation in presence of 10 uM allosteric modulator PD-81723; type: functional, cell-based; how it was run: as §2
[9] = molecular target: T1, Adenosine receptor A1 (Homo sapiens); assay: Agonist activity at human adenosine A1 receptor expressed in CHO cells assessed as stimulation of ERK1/2 phosphorylation relative to control; type: functional, cell-based; how it was run: as §2
Adenosine receptor A1 [10] = molecular target: T2, Adenosine receptor A1; assay: Agonist activity at human adenosine A1 receptor expressed in CHO cells assessed as stimulation of ERK1/2 phosphorylation; type: functional, cell-based; how it was run: as §2
[11] = molecular target: T1, Adenosine receptor A1 (Homo sapiens); assay: Agonist activity at human adenosine A1 receptor expressed in CHO cells assessed as stimulation of ERK1/2 phosphorylation in presence of 10 uM allosteric modulator PD-81723 relative to control; type: functional, cell-based; how it was run: as §2
[12] = molecular target: T1, Adenosine receptor A1 (Homo sapiens); assay: Agonist activity at human adenosine A1 receptor expressed in CHO cells assessed as [35S]GTPgammaS binding by scintillation counting relative to control; type: functional, cell-based; how it was run: as §3
Adenosine receptor A1 [13] = molecular target: T2, Adenosine receptor A1; assay: Agonist activity at human adenosine A1 receptor expressed in CHO cells assessed as [35S]GTPgammaS binding by scintillation counting; type: functional, cell-based; how it was run: as §3
[14] = molecular target: T1, Adenosine receptor A1 (Homo sapiens); assay: Selectivity ratio of EC50 for human adenosine A1 receptor to EC50 for human adenosine A1 receptor in presence of 10 uM allosteric modulator PD-81723; how it was run: as §3
[15] = molecular target: T1, Adenosine receptor A1 (Homo sapiens); assay: Agonist activity at human adenosine A1 receptor expressed in CHO cells assessed as [35S]GTPgammaS binding by scintillation counting in presence of 10 uM allosteric modulator PD-81723 relative to control; type: functional, cell-based; how it was run: as §3
Adenosine receptor A1 [16] = molecular target: T2, Adenosine receptor A1; assay: Displacement of […] from human adenosine A1 receptor expressed in CHO cells at high affinity site by scintillation counting; type: cell-based; how it was run: as §1
Adenosine receptor A1 [17] = molecular target: T2, Adenosine receptor A1; assay: Displacement of […] from human adenosine A1 receptor expressed in CHO cells at low affinity site by scintillation counting; type: cell-based; how it was run: as §1

Structure (SMILES) | Emax [1] [%] | Activity [3] [%] | Ki (Adenosine receptor A1 [4]; read-out: Ki) [nM] | Ki (Adenosine receptor A1 [5]; read-out: Ki) [nM] | Ki (Adenosine receptor A1 [4]; read-out: pKi (converted)) [nM] | Ki (Adenosine receptor A1 [5]; read-out: pKi (converted)) [nM] | further results
Nc1sc2c(c1C(=O)c1ccc(Cl)c(Cl)c1)CCN(CCCOc1ccc([N+](=O)[O-])cc1)C2 | 204 |  |  |  |  |  | EC50 (Adenosine receptor A1 [2]): 3700 nM
Nc1sc2c(c1C(=O)c1ccc(Cl)c(Cl)c1)CCN(CCCCCCCOc1ccc(Nc3ncnc4c3ncn4[C@@H]3O[C@H](CO)[C@@H](O)[C@H]3O)cc1)C2 |  | 91 | 347 | 450 |  |  | 
Cc1sc(N)c(C(=O)c2cccc(C(F)(F)F)c2)c1C | 140 |  |  |  |  |  | 
Nc1sc2c(c1C(=O)c1ccc(Cl)c(Cl)c1)CCN(CCOc1ccc([N+](=O)[O-])cc1)C2 | 250 |  |  |  |  |  | EC50 (Adenosine receptor A1 [2]): 8500 nM
Nc1sc2c(c1C(=O)c1ccc(Cl)c(Cl)c1)CCN(CCCCCOc1ccc(Nc3ncnc4c3ncn4[C@@H]3O[C@H](CO)[C@@H](O)[C@H]3O)cc1)C2 | 97 | 100 | 114 | 219 | 110 | 214 | Ratio EC50 [6]: 1.8; EC50 (Adenosine receptor A1 [7]; read-out: EC50): 52 nM; EC50 (Adenosine receptor A1 [8]; read-out: EC50): 89 nM; Emax [9]: 114%; EC50 (Adenosine receptor A1 [10]; read-out: EC50): 156 nM; EC50 (Adenosine receptor A1 [10]; read-out: pEC50 (converted)): 151 nM; Emax [11]: 131%; Emax [12]: 110%; EC50 (Adenosine receptor A1 [13]; read-out: EC50): 273 nM; EC50 (Adenosine receptor A1 [13]; read-out: pEC50 (converted)): 269 nM; Ratio EC50 [14]: 5.2; Emax [15]: 97%
Nc1sc2c(c1C(=O)c1ccc(Cl)c(Cl)c1)CCN(CCOc1ccc(Nc3ncnc4c3ncn4[C@@H]3O[C@H](CO)[C@@H](O)[C@H]3O)cc1)C2 |  | 100 | 469 | 751 |  | 741 | 
Nc1sc2c(c1C(=O)c1ccc(Cl)c(Cl)c1)CCN(CCCOc1ccc(Nc3ncnc4c3ncn4[C@@H]3O[C@H](CO)[C@@H](O)[C@H]3O)cc1)C2 |  | 100 | 268 | 439 | 245 | 417 | 
Nc1sc2c(c1C(=O)c1ccc(Cl)c(Cl)c1)CCN(CCCCCCOc1ccc(Nc3ncnc4c3ncn4[C@@H]3O[C@H](CO)[C@@H](O)[C@H]3O)cc1)C2 |  | 103 | 288 | 419 | 275 | 479 | 
Nc1sc2c(c1C(=O)c1ccc(Cl)c(Cl)c1)CCN(CCCCCCCCCCOc1ccc(Nc3ncnc4c3ncn4[C@@H]3O[C@H](CO)[C@@H](O)[C@H]3O)cc1)C2 |  | 55 | 1360 | 1470 | 1290 | 1260 | 
COc1ccc(Nc2ncnc3c2ncn3[C@@H]2O[C@H](CO)[C@@H](O)[C@H]2O)cc1 | 100 | 100 | 195 | 842 | 191 | 832 | Ratio EC50 [6]: 4.4; Ki (Adenosine receptor A1 [16]; read-out: Ki): 71 nM; Ki (Adenosine receptor A1 [16]; read-out: pKi (converted)): 42.7 nM; EC50 (Adenosine receptor A1 [7]; read-out: EC50): 29 nM; EC50 (Adenosine receptor A1 [7]; read-out: pEC50 (converted)): 30.2 nM; EC50 (Adenosine receptor A1 [8]; read-out: EC50): 5 nM; Emax [9]: 100%; EC50 (Adenosine receptor A1 [10]; read-out: EC50): 22 nM; EC50 (Adenosine receptor A1 [10]; read-out: pEC50 (converted)): 20.9 nM; Emax [11]: 131%; Emax [12]: 100%; Ki (Adenosine receptor A1 [17]; read-out: Ki): 1990 nM; Ki (Adenosine receptor A1 [17]; read-out: pKi (converted)): 1860 nM; EC50 (Adenosine receptor A1 [13]; read-out: EC50): 142 nM; EC50 (Adenosine receptor A1 [13]; read-out: pEC50 (converted)): 123 nM; Ratio EC50 [14]: 4.9; Emax [15]: 91%
Nc1sc2c(c1C(=O)c1ccc(Cl)c(Cl)c1)CCN(CCCCCCCCOc1ccc(Nc3ncnc4c3ncn4[C@@H]3O[C@H](CO)[C@@H](O)[C@H]3O)cc1)C2 |  | 65 | 591 | 836 | 457 | 776 | 
Nc1sc2c(c1C(=O)c1ccc(Cl)c(Cl)c1)CCN(CCCCCCCCCOc1ccc(Nc3ncnc4c3ncn4[C@@H]3O[C@H](CO)[C@@H](O)[C@H]3O)cc1)C2 | 79 | 83 | 651 | 679 |  | 661 | Ratio EC50 [6]: 1.3; EC50 (Adenosine receptor A1 [7]; read-out: EC50): 181 nM; EC50 (Adenosine receptor A1 [7]; read-out: pEC50 (converted)): 178 nM; EC50 (Adenosine receptor A1 [8]; read-out: EC50): 813 nM; EC50 (Adenosine receptor A1 [8]; read-out: pEC50 (converted)): 692 nM; Emax [9]: 123%; EC50 (Adenosine receptor A1 [10]; read-out: EC50): 1070 nM; EC50 (Adenosine receptor A1 [10]; read-out: pEC50 (converted)): 955 nM; Emax [11]: 122%; Emax [12]: 110%; EC50 (Adenosine receptor A1 [13]; read-out: EC50): 390 nM; Ratio EC50 [14]: 2.2; Emax [15]: 105%
Nc1sc2c(c1C(=O)c1ccc(Cl)c(Cl)c1)CCN(CCCCOc1ccc(Nc3ncnc4c3ncn4[C@@H]3O[C@H](CO)[C@@H](O)[C@H]3O)cc1)C2 |  | 100 | 313 | 618 |  |  | 
Nc1sc2c(c1C(=O)c1ccc(Cl)c(Cl)c1)CCN(CCCCCOc1ccc([N+](=O)[O-])cc1)C2 | 185 |  |  |  |  |  | EC50 (Adenosine receptor A1 [2]): 5200 nM
